Source: ChEMBL document CHEMBL1121590, “Synthesis and enzymatic and inotropic activity of some new 8-substituted and 6,8-disubstituted derivatives of adenosine cyclic 3',5'-monophosphate” (J Med Chem, 1980)
Active and inactive are the calls of the source. No cut-off for these calls is given here.

Legend:
Canis familiaris [1] = assay: Inotropic change in blood pressure (systolic/diastolic mmHg) in anesthetized dog; 6/-19; type: functional, organism-based; conditions: Canis lupus familiaris; Artery
In short: (§1)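 Adult mongrel dogs of either sex, induced with sodium methohexital and maintained on methoxyflurane, breathing spontaneously at 37 ± 1 °C. The right atrium was electrically paced, and the pacer was switched off periodically to obtain spontaneous rate. Dose was 3.1 mg/kg iv via the femoral vein. Catheter-tip transducers recorded aortic and LV pressure; LV dP/dt max indexed contractility. BP and rate were taken at the time of maximal % change in dP/dt max. 1–4 dogs were used per compound.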

Canis familiaris [2] = assay: Change in heart rate (beats/min) in anesthetized dog; type: functional, Canis lupus familiaris; in short: as §1
Canis familiaris [3] = assay: Evaluated for dP/dt max in anesthetized dogs; type: functional, Canis lupus familiaris; in short: as §1
[4] = Inhibition of cAMP phosphodiesterase preparation from rabbit lung at a substrate concentration of 0.14 uM
Phosphodiesterase 4 = Phosphodiesterase 4 (Homo sapiens, UniProt P27815+Q08499+Q07343+Q08493); conditions: Oryctolagus cuniculus; Kidney
Canis familiaris [5] = assay: Inotropic change in blood pressure (systolic/diastolic mmHg) in anesthetized dog; 2/-5; type: functional, organism-based; conditions: Canis lupus familiaris; Artery; in short: as §1
Canis familiaris [6] = assay: Inotropic change in blood pressure (systolic/diastolic mmHg) in anesthetized dog; -6/-22; type: functional, organism-based; conditions: Canis lupus familiaris; Artery; in short: as §1
Canis familiaris [7] = assay: Inotropic change in blood pressure (systolic/diastolic mmHg) in anesthetized dog; -8/-25; type: functional, organism-based; conditions: Canis lupus familiaris; Artery; in short: as §1
Canis familiaris [8] = assay: Inotropic change in blood pressure (systolic/diastolic mmHg) in anesthetized dog; -4/-9; type: functional, organism-based; conditions: Canis lupus familiaris; Artery; in short: as §1
Canis familiaris [9] = assay: Inotropic change in blood pressure (systolic/diastolic mmHg) in anesthetized dog; 0/-6; type: functional, Canis lupus familiaris, Artery; in short: as §1

| Structure (SMILES) | I50 [4] | Hydrolysis (Phosphodiesterase 4) | further results |
| --- | --- | --- | --- |
| CCCNc1ncnc2c1nc(SCc1ccccc1)n2[C@@H]1O[C@@H]2COP(=O)(O)O[C@H]2[C@H]1O | 3.6 µM | < 0.05 | Change (Canis familiaris [1]): inactive; Change (Canis familiaris [2]): 24 beats/min; Change (Canis familiaris [3]): 127% |
| CC(C)CNc1ncnc2c1nc(Sc1ccc(Cl)cc1)n2[C@@H]1O[C@@H]2COP(=O)(O)O[C@H]2[C@H]1O | 1.2 µM | < 0.05 |  |
| CCCCNc1ncnc2c1nc(SCc1ccccc1)n2[C@@H]1O[C@@H]2COP(=O)(O)O[C@H]2[C@H]1O | 20 µM | < 0.05 | Change (Canis familiaris [2]): 0 beats/min; Change (Canis familiaris [3]): 84%; Change (Canis familiaris [5]): inactive |
| CCCCSc1nc2c(N)ncnc2n1[C@@H]1O[C@@H]2COP(=O)(O)O[C@H]2[C@H]1O | 25 µM | < 0.05 |  |
| CCCSc1nc2c(N)ncnc2n1[C@@H]1O[C@@H]2COP(=O)(O)O[C@H]2[C@H]1O | 37 µM | < 0.05 |  |
| Nc1ncnc2c1nc(S)n2[C@@H]1O[C@@H]2COP(=O)(O)O[C@H]2[C@H]1O | 20 µM | < 0.05 |  |
| CCN(CC)c1ncnc2c1nc(Sc1ccc(Cl)cc1)n2[C@@H]1O[C@@H]2COP(=O)(O)O[C@H]2[C@H]1O | 3.5 µM | < 0.05 |  |
| CNc1ncnc2c1ncn2[C@@H]1O[C@@H]2COP(=O)(O)O[C@H]2[C@H]1O | 50 µM | 0.22 |  |
| CCCCCSc1nc2c(N)ncnc2n1[C@@H]1O[C@@H]2COP(=O)(O)O[C@H]2[C@H]1O | 15 µM | < 0.05 |  |
| CN(C)c1ncnc2c1nc(SCc1ccccc1)n2[C@@H]1O[C@@H]2COP(=O)(O)O[C@H]2[C@H]1O |  | < 0.05 | Change (Canis familiaris [2]): 15 beats/min; Change (Canis familiaris [3]): 61%; Change (Canis familiaris [7]): inactive |
| Cc1ccccc1CSc1nc2c(N)ncnc2n1[C@@H]1O[C@@H]2COP(=O)(O)O[C@H]2[C@H]1O | 33 µM | < 0.05 |  |
| Nc1ncnc2c1nc(SC1CCCCC1)n2[C@@H]1O[C@@H]2COP(=O)(O)O[C@H]2[C@H]1O | 13 µM | < 0.05 |  |
| COc1ccc(CSc2nc3c(N)ncnc3n2[C@@H]2O[C@@H]3COP(=O)(O)O[C@H]3[C@H]2O)cc1 | 30 µM | < 0.05 |  |
| CNc1ncnc2c1nc(SCc1ccccc1)n2[C@@H]1O[C@@H]2COP(=O)(O)O[C@H]2[C@H]1O | 120 µM | < 0.05 | Change (Canis familiaris [2]): 0 beats/min; Change (Canis familiaris [3]): 71%; Change (Canis familiaris [9]): 0% |
| O=P1(O)OC[C@H]2O[C@@H](n3c(SCc4ccccc4)nc4c(N5CCCC5)ncnc43)[C@H](O)[C@@H]2O1 | 5 µM | < 0.05 |  |
| CSc1ncnc2c1ncn2[C@@H]1O[C@@H]2COP(=O)(O)O[C@H]2[C@H]1O | 80 µM | 0.46 |  |
| Nc1ncnc2c1nc(SCCO)n2[C@@H]1O[C@@H]2COP(=O)(O)O[C@H]2[C@H]1O | 20 µM | < 0.05 |  |
| Nc1ncnc2c1nc(Sc1ccc(Br)cc1)n2[C@@H]1O[C@@H]2COP(=O)(O)O[C@H]2[C@H]1O | 240 µM | < 0.05 |  |
| Nc1ncnc2c1nc(Cl)n2[C@@H]1O[C@@H]2COP(=O)(O)O[C@H]2[C@H]1O [TOCLADESINE] | 59 µM | < 0.05 |  |
| Nc1nc2c(Cl)ncnc2n1[C@@H]1O[C@@H]2COP(=O)(O)O[C@H]2[C@H]1O | 200 µM | 0.74 |  |
| CSc1nc2c(N)ncnc2n1[C@@H]1O[C@@H]2COP(=O)(O)O[C@H]2[C@H]1O | 69 µM | < 0.05 |  |
| O=P1(O)OC[C@H]2O[C@@H](n3cnc4c(Cl)ncnc43)[C@H](O)[C@@H]2O1 | 20 µM | 1.2 |  |
| O=P1(O)OC[C@H]2O[C@@H](n3c(SCc4ccccc4)nc4c(SCc5ccccc5)ncnc43)[C@H](O)[C@@H]2O1 | 4.6 µM | < 0.05 |  |

Now from value to compound, other results behind:

| I50 [4] | Hydrolysis (Phosphodiesterase 4) | Structure (SMILES) | further results |
| --- | --- | --- | --- |
| 150 µM | < 0.05 | Nc1ncnc2c1nc(O)n2[C@@H]1O[C@@H]2COP(=O)(O)O[C@H]2[C@H]1O |  |
| 25 µM | 0.54 | O=P1(O)OC[C@H]2O[C@@H](n3cnc4c(SCc5ccccc5)ncnc43)[C@H](O)[C@@H]2O1 |  |
| 53 µM | 1.1 | O=P1(O)OC[C@H]2O[C@@H](n3cnc4c(=S)[nH]cnc43)[C@H](O)[C@@H]2O1 |  |
| 13 µM | < 0.05 | CCN(CC)c1ncnc2c1nc(N(CC)CC)n2[C@@H]1O[C@@H]2COP(=O)(O)O[C@H]2[C@H]1O |  |
| 10 µM | < 0.05 | O=P1(O)OC[C@H]2O[C@@H](n3c(Sc4ccc(Cl)cc4)nc4c(N5CCCCC5)ncnc43)[C@H](O)[C@@H]2O1 |  |
| 33 µM | < 0.05 | CCSc1nc2c(N)ncnc2n1[C@@H]1O[C@@H]2COP(=O)(O)O[C@H]2[C@H]1O |  |
| 2.5 µM | < 0.05 | CCNc1ncnc2c1nc(SCc1ccccc1)n2[C@@H]1O[C@@H]2COP(=O)(O)O[C@H]2[C@H]1O | Change (Canis familiaris [2]): 10 beats/min; Change (Canis familiaris [3]): 80%; Change (Canis familiaris [6]): inactive |
| 53 µM | < 0.05 | Nc1ncnc2c1nc(SCc1ccccc1)n2[C@@H]1O[C@@H]2COP(=O)(O)O[C@H]2[C@H]1O |  |
| 3.6 µM | < 0.05 | CCN(CC)c1ncnc2c1nc(SCc1ccccc1)n2[C@@H]1O[C@@H]2COP(=O)(O)O[C@H]2[C@H]1O | Change (Canis familiaris [2]): 5 beats/min; Change (Canis familiaris [3]): 45%; Change (Canis familiaris [8]): inactive |
| 27 µM | < 0.05 | Nc1ncnc2c1nc(SCc1ccc([N+](=O)[O-])cc1)n2[C@@H]1O[C@@H]2COP(=O)(O)O[C@H]2[C@H]1O |  |
| 400 µM | < 0.05 | Nc1ncnc2c1nc(SCC(=O)[O-])n2[C@@H]1O[C@@H]2COP(=O)(O)O[C@H]2[C@H]1O.[Na+] |  |
| 29 µM | < 0.05 | O=P1(O)OC[C@H]2O[C@@H](n3c(SCc4ccccc4)nc4c(NCc5ccccc5)ncnc43)[C@H](O)[C@@H]2O1 |  |
| 29 µM | < 0.05 | C=CCSc1nc2c(N)ncnc2n1[C@@H]1O[C@@H]2COP(=O)(O)O[C@H]2[C@H]1O |  |
| 83 µM | 0.3 | Nc1nc2c(=S)[nH]cnc2n1[C@@H]1O[C@@H]2COP(=O)(O)O[C@H]2[C@H]1O |  |
| 56 µM | < 0.05 | CC(C)Sc1nc2c(N)ncnc2n1[C@@H]1O[C@@H]2COP(=O)(O)O[C@H]2[C@H]1O |  |
| 38 µM | < 0.05 | Nc1ncnc2c1nc(SCc1ccc(F)cc1)n2[C@@H]1O[C@@H]2COP(=O)(O)O[C@H]2[C@H]1O |  |
| 50 µM | < 0.05 | CSc1ncnc2c1nc(SC)n2[C@@H]1O[C@@H]2COP(=O)(O)O[C@H]2[C@H]1O |  |
| 16 µM | < 0.05 | CCCCCNc1ncnc2c1nc(SCc1ccccc1)n2[C@@H]1O[C@@H]2COP(=O)(O)O[C@H]2[C@H]1O |  |
| 48 µM | < 0.05 | COc1ccc(Sc2nc3c(N)ncnc3n2[C@@H]2O[C@@H]3COP(=O)(O)O[C@H]3[C@H]2O)cc1 |  |
